Among the data in PubChem BioAssay are GFP response vs DMSO, GFP response relative to DMSO and GFP response, % of DMSO values, retold here.

Activity calls are given as the source filed them.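 The calls were made as follows, unless noted: active = GFP response above 150% of the DMSO level; inconclusive = fewer than 70 events counted for a yeast strain; inactive = the rest.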

The nature of experiment [1]: hit retest on RPL19A-GFP reporter strain – cell-based, S. cerevisiae, flow cytometry, cherry picks, mother/daughter gates, confirmation (AID 2270;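 active = GFP response below 50% of the DMSO control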). To be noted: 3 h, at 10 µM, stronger effect = lower value, 100 = same GFP as DMSO wells.
Experiment [2] in a line: yeast TOR pathway reporter LAP4-GFP change – cell-based, cherry picks, flow cytometry, mother/daughter gates, confirmation (AID 2271;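 active = GFP response above 150% of the DMSO control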;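 also: ratio of sample to DMSO plate mean so 100% equals DMSO level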). To be noted: S. cerevisiae LAP4-GFP strain, 3 h, at 10 µM, stronger effect = higher value, 100 means same as DMSO control. The essentials:
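System: GFP-fusion yeast strain | Input: Yeast cells seeded at OD600 of 0.2 | Technique: HT flow cytometry, GFP fluorescence channel | Read-out: % GFP response vs DMSO | Dosing: Single test-compound dose, 10 µM final | Controls: Positive rapamycin (400 ng/mL), negative DMSO | Times: 3 h treatment at 30 °C with rotation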
(In general: In flow cytometry, cells or beads pass a laser one at a time.)

Experiment [3] in a line: TOR pathway reporter MEP2-GFP, retest of hits – S. cerevisiae, flow cytometry GFP, cherry picks, confirmation (AID 2272;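 active = GFP response above 150% of the DMSO control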;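 also: ratio of well signal to plate DMSO mean so 100% equals DMSO level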). To be noted: S. cerevisiae MEP2-GFP strain, 3 h, at 10 µM, stronger effect = higher value.
Experiment [4] in a line: yeast AGP1-GFP fluorescence change, single-dose – cell-based, flow cytometry, S. cerevisiae, cherry picks, confirmation (AID 2273).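 Also: median GFP channel fluorescence over the whole cell population gate.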 As to conditions: S. cerevisiae AGP1-GFP strain, 3 h, at 10 µM.
A short description of experiment [5]: TOR pathway CIT2 reporter hit retest – S. cerevisiae, GFP fusion, cherry picks, mother/daughter gates, confirmation (AID 2274). As to conditions: S. cerevisiae CIT2-GFP strain, flow cytometry, 3 h, at 10 µM, stronger effect = higher value.
The mark [6] stands for this setting: measured here: daughter cell gate.
Where [7] appears, read: measured here: mother cell gate.
The mark [8] stands for this setting: measured here: daughter cell gate response.
Where [9] appears, read: measured here: mother cell gate response.

Take `CCOc1ccccc1/C=C/C(=O)c1ccc(Cl)cc1`: the GFP response vs DMSO was 98.2% (inactive) in experiment [1], 97.1% in experiment [1] (setting [6]), 98.5% in experiment [1] (setting [7]) and 98.3% (inactive) in experiment [3]. The GFP response relative to DMSO is 99.2% (inactive) in experiment [2], 99.2% in experiment [2] (setting [8]) and 97.2% in experiment [2] (setting [9]). Also, the GFP response, % of DMSO was 102% (inactive) in experiment [4], 103% (inactive) in experiment [5], 103% in experiment [5] (setting [6]) and 102% in experiment [5] (setting [7]).
As for `CC(=O)c1sc2nc(C)c3c(c2c1N)CCCC3`, the GFP response vs DMSO is 89.4% (inactive) in experiment [1], 88.5% in experiment [1] (setting [6]), 89.3% in experiment [1] (setting [7]) and 101% (inactive) in experiment [3]. The GFP response relative to DMSO in experiment [2] is 111% (inactive); in experiment [2] (setting [8]), 104%; in experiment [2] (setting [9]), 115%. Further, the GFP response, % of DMSO in experiment [4] was 98.2% (inactive); in experiment [5], 91.7% (inactive); in experiment [5] (setting [6]), 88.7%; in experiment [5] (setting [7]) it was 92.6%.
For the compound `CCCc1[nH]nc2c1C1(C(=O)N(CC)c3ccccc31)C(C#N)=C(N)O2` (stereo not given), the GFP response vs DMSO is 96.6% (inactive) in experiment [1], 95.9% in experiment [1] (setting [6]), 96.9% in experiment [1] (setting [7]) and 98.3% (inactive) in experiment [3]. Also, the results for the GFP response relative to DMSO in experiment [2], in experiment [2] (setting [8]) and in experiment [2] (setting [9]) were 96.7% (inactive), 97.6% and 94%, respectively. Also, the GFP response, % of DMSO in experiment [4] was 98.5% (inactive); in experiment [5] it was 101% (inactive); in experiment [5] (setting [6]) it was 99.1%; in experiment [5] (setting [7]), 101%.
In the case of `O=C(Cc1ccc(Cl)cc1)NNC(=S)NC(=O)c1cccs1`, the GFP response vs DMSO was 104% (inactive) in experiment [1], 104% in experiment [1] (setting [6]), 104% in experiment [1] (setting [7]) and 114% (inactive) in experiment [3]. Besides, the GFP response relative to DMSO is 150% (active) in experiment [2], 151% in experiment [2] (setting [8]) and 151% in experiment [2] (setting [9]). Also, the GFP response, % of DMSO in experiment [4] is 102% (inactive); in experiment [5], 109% (inactive); in experiment [5] (setting [6]) it was 115%; in experiment [5] (setting [7]), 104%.
On to `Cc1cccc(NC(=O)c2ccc([N+](=O)[O-])o2)c1`, for which the GFP response vs DMSO in experiment [1] is 103% (inactive); in experiment [1] (setting [6]) it was 105%; in experiment [1] (setting [7]), 101%; in experiment [3] it was 106% (inactive). For the same compound, the GFP response relative to DMSO in experiment [2] was 126% (inactive); in experiment [2] (setting [8]), 115%; in experiment [2] (setting [9]), 125%. For the same compound, the GFP response, % of DMSO is 96.2% (inactive) in experiment [4], 105% (inactive) in experiment [5], 106% in experiment [5] (setting [6]) and 101% in experiment [5] (setting [7]).
On to `Cc1cc(C)c(C)c(S(=O)(=O)ON2C(=O)c3ccccc3C2=O)c1C`, for which the GFP response vs DMSO in experiment [1] is 103% (inactive); in experiment [1] (setting [6]) it was 97.5%; in experiment [1] (setting [7]) it was 94.1%; in experiment [3], 114% (inactive). Also, the GFP response relative to DMSO in experiment [2] was 206% (active); in experiment [2] (setting [8]) it was 170%; in experiment [2] (setting [9]), 204%. The GFP response, % of DMSO in experiment [4] was 97.3% (inactive); in experiment [5] it was 105% (inactive); in experiment [5] (setting [6]) it was 113%; in experiment [5] (setting [7]) it was 91%.
As for `Cc1ccc(S(=O)(=O)N2CCCC2C(=O)OCc2ccco2)cc1` (stereo not given), the GFP response vs DMSO in experiment [1] was 103% (inactive); in experiment [1] (setting [6]) it was 103%; in experiment [1] (setting [7]), 103%; in experiment [3] it was 107% (inactive). Besides, the GFP response relative to DMSO is 89% (inactive) in experiment [2], 92.5% in experiment [2] (setting [8]) and 92.1% in experiment [2] (setting [9]). Also, the GFP response, % of DMSO in experiment [4] was 97.6% (inactive); in experiment [5], 112% (inactive); in experiment [5] (setting [6]), 111%; in experiment [5] (setting [7]) it was 112%.
`CCc1cccc(C)c1NC(=O)CC1Oc2ccc(C)cc2NC1=O` (stereo not given): the GFP response vs DMSO in experiment [1] is 99.3% (inactive); in experiment [1] (setting [6]), 99.5%; in experiment [1] (setting [7]), 100%; in experiment [3], 101% (inactive). For the same compound, the GFP response relative to DMSO in experiment [2] is 90.6% (inactive); in experiment [2] (setting [8]), 91.3%; in experiment [2] (setting [9]), 91.3%. Also, the GFP response, % of DMSO in experiment [4] was 101% (inactive); in experiment [5], 98.6% (inactive); in experiment [5] (setting [6]), 97.6%; in experiment [5] (setting [7]) it was 98.2%.
In the case of `Cc1ccc(S(=O)(=O)N(Cc2ccc(F)cc2)Cc2ccco2)cc1`, the GFP response vs DMSO in experiment [1] was 97.6% (inactive); in experiment [1] (setting [6]), 96.7%; in experiment [1] (setting [7]) it was 97.7%; in experiment [3], 103% (inactive). Moreover, the figures for the GFP response relative to DMSO in experiment [2], in experiment [2] (setting [8]) and in experiment [2] (setting [9]) were 102% (inactive), 105% and 104%, respectively. The GFP response, % of DMSO in experiment [4] was 97.9% (inactive); in experiment [5], 97.2% (inactive); in experiment [5] (setting [6]), 99.3%; in experiment [5] (setting [7]), 98.2%.
With `COc1ccc(/C=N/Nc2nc(-c3cccnc3)nc3ccccc23)cc1OC`, the GFP response vs DMSO in experiment [1] is 100% (inactive); in experiment [1] (setting [6]) it was 99.3%; in experiment [1] (setting [7]), 102%; in experiment [3] it was 137% (inactive). Also, the GFP response relative to DMSO in experiment [2] is 129% (inactive); in experiment [2] (setting [8]), 130%; in experiment [2] (setting [9]) it was 129%. Also, the GFP response, % of DMSO in experiment [4] was 104% (inactive); in experiment [5], 144% (inactive); in experiment [5] (setting [6]), 143%; in experiment [5] (setting [7]) it was 141%.
With `COC(=O)c1ccc(/C=C/C(=O)c2ccc(OC)cc2)cc1`, the GFP response vs DMSO in experiment [1] was 99.9% (inactive); in experiment [1] (setting [6]), 97.8%; in experiment [1] (setting [7]), 101%; in experiment [3] it was 104% (inactive). Moreover, the GFP response relative to DMSO in experiment [2] was 114% (inactive); in experiment [2] (setting [8]), 108%; in experiment [2] (setting [9]), 111%. The GFP response, % of DMSO in experiment [4] is 94.9% (inactive); in experiment [5] it was 99.3% (inactive); in experiment [5] (setting [6]), 100%; in experiment [5] (setting [7]), 99.1%.
For `Cc1c(NC2=C(Cl)C(=O)N(c3ccccc3Cl)C2=O)c(=O)n(-c2ccccc2)n1C`, the GFP response vs DMSO in experiment [1] was 94.7% (inactive); in experiment [1] (setting [6]), 96.6%; in experiment [1] (setting [7]), 95.6%; in experiment [3] it was 96.6% (inactive). Further, the GFP response relative to DMSO is 93.7% (inactive) in experiment [2], 96.6% in experiment [2] (setting [8]) and 94.1% in experiment [2] (setting [9]). The GFP response, % of DMSO in experiment [4] is 102% (inactive); in experiment [5], 110% (inactive); in experiment [5] (setting [6]), 108%; in experiment [5] (setting [7]), 110%.
`CCN(c1ccccc1)S(=O)(=O)c1ccc(C(=O)Nc2nnc(COC)o2)cc1`: the GFP response vs DMSO was 101% (inactive) in experiment [1], 99.5% in experiment [1] (setting [6]), 102% in experiment [1] (setting [7]) and 100% (inactive) in experiment [3]. Besides, the figures for the GFP response relative to DMSO in experiment [2], in experiment [2] (setting [8]) and in experiment [2] (setting [9]) were 96.2% (inactive), 97.2% and 98.3%, respectively. Besides, the GFP response, % of DMSO was 99.2% (inactive) in experiment [4], 96.5% (inactive) in experiment [5], 94.8% in experiment [5] (setting [6]) and 98.7% in experiment [5] (setting [7]).
Take `CS(=O)(=O)Nc1cccc(C2=NN(S(C)(=O)=O)C(c3ccc4c(c3)OCO4)C2)c1` (stereo not given): the GFP response vs DMSO in experiment [1] is 97.2% (inactive); in experiment [1] (setting [6]), 98.9%; in experiment [1] (setting [7]), 98.7%; in experiment [3] it was 102% (inactive). Moreover, the values for the GFP response relative to DMSO in experiment [2], in experiment [2] (setting [8]) and in experiment [2] (setting [9]) were 99.2% (inactive), 99.2% and 98.3%, respectively. Further, the GFP response, % of DMSO was 99.5% (inactive) in experiment [4], 103% (inactive) in experiment [5], 103% in experiment [5] (setting [6]) and 103% in experiment [5] (setting [7]).
Consider `CC(NC(=O)C1CCC(CNS(=O)(=O)c2ccccc2)CC1)c1ccccc1` (stereo not given), for which the GFP response vs DMSO in experiment [1] is 101% (inactive); in experiment [1] (setting [6]), 102%; in experiment [1] (setting [7]), 101%; in experiment [3], 104% (inactive). Moreover, the GFP response relative to DMSO in experiment [2] is 100% (inactive); in experiment [2] (setting [8]), 102%; in experiment [2] (setting [9]), 99.5%. Besides, the GFP response, % of DMSO was 107% (inactive) in experiment [4], 99.3% (inactive) in experiment [5], 100% in experiment [5] (setting [6]) and 96.8% in experiment [5] (setting [7]).
